Experimental data: ChEMBL document CHEMBL3351567, “Heterodimeric ent-kauranoids from Isodon tenuifolius” (J Nat Prod, 2014)

Legend:
Assay type in all cases: functional, cell-based
[1] = Cytotoxicity against human HL60 cells after 48 hrs by MTT assay; settings: HL-60, 48 h
How it was run: (§1)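 Cells grown in RPMI-1640 or DMEM with 10% FBS, 37 °C, 5% CO2. Seeded at 1 × 10^5 cells/mL in 100 μL; adherent lines attached 12 h before dosing, suspension cells seeded at dosing. Compound at various concentrations in triplicate, 48 h. MTT (100 μg) added for 4 h, lysed with 20% SDS–50% DMF, OD 595 nm. IC50 by Reed–Muench method; cisplatin and paclitaxel as positive controls.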

[2] = test system: A549; experiment: Cytotoxicity against human A549 cells after 48 hrs by MTT assay; settings: A549, 48 h; how it was run: as §1
[3] = test system: MCF7; experiment: Cytotoxicity against human MCF7 cells after 48 hrs by MTT assay; settings: MCF7, 48 h; how it was run: as §1
[4] = test system: SW480; experiment: Cytotoxicity against human SW480 cells after 48 hrs by MTT assay; settings: SW480, 48 h; how it was run: as §1
[5] = test system: SMMC-7721; experiment: Cytotoxicity against human SMMC7721 cells after 48 hrs by MTT assay; settings: SMMC-7721, 48 h; how it was run: as §1

CC(=O)O[C@H]1C[C@@H]2C[C@@]3(C4=C2CC[C@@]2(O4)C(=O)[C@]45C[C@H]2C[C@H](OC(C)=O)[C@H]4[C@]2(C)[C@@H](OC(C)=O)C[C@H](O)C(C)(C)[C@H]2C(=O)[C@@H]5OC(C)=O)[C@@H]1[C@]1(C)[C@@H](OC(C)=O)C[C@H](OC(C)=O)C(C)(C)[C@H]1C(=O)[C@@H]3O
IC50 [1]: 4.6 µM
IC50 [2]: > 10 µM
IC50 [3]: 4.2 µM
IC50 [4]: 4 µM
IC50 [5]: 9.9 µM

CC(=O)O[C@H]1C[C@@H]2C[C@@]3(C(=O)[C@]24CCC2=C(O4)[C@]45C[C@H]2C[C@H](OC(C)=O)[C@H]4[C@]2(C)[C@@H](OC(C)=O)C[C@H](O)C(C)(C)[C@H]2C(=O)[C@@H]5OC(C)=O)[C@@H]1[C@]1(C)[C@@H](OC(C)=O)C[C@H](OC(C)=O)C(C)(C)[C@H]1C(=O)[C@@H]3O
IC50 [1]: > 10 µM
IC50 [2]: > 10 µM
IC50 [3]: > 10 µM
IC50 [4]: > 10 µM
IC50 [5]: > 10 µM

CC(=O)O[C@H]1C[C@@H]2C[C@@]3(C(=O)[C@]24CCC2=C(O4)[C@]45C[C@H]2C[C@H](OC(C)=O)[C@H]4[C@]2(C)[C@@H](OC(C)=O)C[C@H](O)C(C)(C)[C@H]2C(=O)[C@@H]5O)[C@@H]1[C@]1(C)[C@@H](OC(C)=O)C[C@H](O)C(C)(C)[C@H]1C(=O)[C@@H]3O
IC50 [1]: > 10 µM
IC50 [2]: > 10 µM
IC50 [3]: > 10 µM
IC50 [4]: > 10 µM
IC50 [5]: > 10 µM

CC(=O)O[C@H]1C[C@@H]2C[C@@]3(C(=O)[C@]24CCC2=C(O4)[C@@]45CC(=O)[C@@H]6C(C)(C)[C@@H](OC(C)=O)C[C@H](O)[C@@]6(C)[C@@H]4C(=O)C[C@@H]2C5)[C@@H]1[C@]1(C)[C@@H](OC(C)=O)C[C@H](O)C(C)(C)[C@H]1C(=O)[C@@H]3OC(C)=O
IC50 [1]: > 10 µM
IC50 [2]: > 10 µM
IC50 [3]: > 10 µM
IC50 [4]: > 10 µM
IC50 [5]: > 10 µM

CC(=O)O[C@H]1C[C@@H]2C[C@@]3(C(=O)[C@]24CCC2=C(O4)[C@]45C[C@H]2C[C@H](OC(C)=O)[C@H]4[C@]2(C)[C@@H](OC(C)=O)C[C@H](O)C(C)(C)[C@H]2[C@@H](O)[C@@H]5O)[C@@H]1[C@]1(C)[C@@H](OC(C)=O)C[C@H](O)C(C)(C)[C@H]1[C@@H](O)[C@@H]3O
IC50 [1]: > 10 µM
IC50 [2]: > 10 µM
IC50 [3]: > 10 µM
IC50 [4]: > 10 µM
IC50 [5]: > 10 µM

CC(=O)O[C@H]1C[C@@H]2C[C@@]3(C(=O)[C@H]2C[C@]2(CO)C(=O)[C@]45C[C@H]2C[C@H](OC(C)=O)[C@H]4[C@]2(C)[C@@H](OC(C)=O)C[C@H](O)C(C)(C)[C@H]2C(=O)[C@@H]5O)[C@@H]1[C@]1(C)[C@@H](OC(C)=O)C[C@H](O)C(C)(C)[C@H]1C(=O)[C@@H]3O
IC50 [1]: > 10 µM
IC50 [2]: > 10 µM
IC50 [3]: > 10 µM
IC50 [4]: > 10 µM
IC50 [5]: > 10 µM

COC[C@@]1(C[C@@H]2C(=O)[C@]34C[C@H]2C[C@H](OC(C)=O)[C@H]3[C@]2(C)[C@@H](OC(C)=O)C[C@H](O)C(C)(C)[C@H]2C(=O)[C@@H]4O)C(=O)[C@]23C[C@H]1C[C@H](OC(C)=O)[C@H]2[C@]1(C)[C@@H](OC(C)=O)C[C@H](O)C(C)(C)[C@H]1C(=O)[C@@H]3O
IC50 [1]: > 10 µM
IC50 [2]: > 10 µM
IC50 [3]: > 10 µM
IC50 [4]: > 10 µM
IC50 [5]: > 10 µM

COC[C@@]1(C[C@@H]2C(=O)[C@]34C[C@H]2C[C@H](OC(C)=O)[C@H]3[C@]2(C)[C@@H](OC(C)=O)C[C@H](O)C(C)(C)[C@H]2C(=O)[C@@H]4O)C(=O)[C@]23C[C@H]1C[C@H](OC(C)=O)[C@H]2[C@]1(C)[C@@H](OC(C)=O)C[C@H](O)C(C)(C)[C@H]1C(=O)[C@H]3O
IC50 [1]: > 10 µM
IC50 [2]: > 10 µM
IC50 [3]: > 10 µM
IC50 [4]: > 10 µM
IC50 [5]: > 10 µM

COC[C@@]1(C[C@@H]2C(=O)[C@]34C[C@H]2C[C@H](OC(C)=O)[C@H]3[C@]2(C)[C@@H](OC(C)=O)C[C@H](O)C(C)(C)[C@H]2C(=O)[C@@H]4O)C(=O)[C@]23C[C@H]1C[C@H](O)[C@H]2[C@@]1(C)[C@H](C(=O)[C@@H]3O)C(C)(C)[C@@H](O)C[C@@H]1O
IC50 [1]: > 10 µM
IC50 [2]: > 10 µM
IC50 [3]: > 10 µM
IC50 [4]: > 10 µM
IC50 [5]: > 10 µM

COC[C@@]1(C[C@@H]2C(=O)[C@]34C[C@H]2C[C@H](OC(C)=O)[C@H]3[C@@]2(C)[C@H](C(=O)[C@@H]4O)C(C)(C)[C@@H](O)C[C@@H]2O)C(=O)[C@]23C[C@H]1C[C@H](OC(C)=O)[C@H]2[C@]1(C)[C@@H](OC(C)=O)C[C@H](O)C(C)(C)[C@H]1C(=O)[C@@H]3O
IC50 [1]: > 10 µM
IC50 [2]: > 10 µM
IC50 [3]: > 10 µM
IC50 [4]: > 10 µM
IC50 [5]: > 10 µM

CC(=O)O[C@H]1C[C@@H]2C[C@@]3(C(=O)[C@]24CC[C@@]42C(=O)[C@]45C[C@H]2C[C@H](OC(C)=O)[C@H]4[C@]2(C)[C@@H](OC(C)=O)C[C@H](O)C(C)(C)[C@H]2C(=O)[C@@H]5O)[C@@H]1[C@]1(C)[C@@H](OC(C)=O)C[C@H](OC(C)=O)C(C)(C)[C@H]1C(=O)[C@@H]3OC(C)=O
IC50 [1]: > 10 µM
IC50 [2]: > 10 µM
IC50 [3]: > 10 µM
IC50 [4]: > 10 µM
IC50 [5]: > 10 µM

CC(=O)O[C@H]1C[C@@H]2C[C@@]3(CC(=O)[C@@H]4C(C)(C)[C@@H](O)C[C@H](OC(C)=O)[C@@]4(C)[C@H]13)C(=O)[C@]21CC[C@@]12C(=O)[C@]13C[C@H]2C[C@H](OC(C)=O)[C@H]1[C@]1(C)[C@@H](OC(C)=O)C[C@H](O)C(C)(C)[C@H]1C(=O)[C@@H]3OC(C)=O
IC50 [1]: > 10 µM
IC50 [2]: > 10 µM
IC50 [3]: > 10 µM
IC50 [4]: > 10 µM
IC50 [5]: > 10 µM

CC(=O)O[C@H]1C(=O)[C@@]2(C)[C@H]([C@H](OC(=O)c3ccccc3)[C@]3(O)C[C@H](OC(=O)[C@H](O)[C@@H](NC(=O)c4ccccc4)c4ccccc4)C(C)=C1C3(C)C)[C@]1(OC(C)=O)CO[C@@H]1C[C@@H]2O [PACLITAXEL]
IC50 [1]: < 0.008 µM
IC50 [2]: < 0.008 µM
IC50 [3]: < 0.008 µM
IC50 [5]: < 0.008 µM
